Test results taken from ChEMBL document CHEMBL1139318, “Tyrosinase inhibitory effects of 1,3-diphenylpropanes from Broussonetia kazinoki” (Bioorg Med Chem, 2009).

What follows are compounds tested against T1, Tyrosinase (Agaricus bisporus, UniProt O42713) (assay: Inhibition of mushroom tyrosinase by kinetic based assay). Settings: read-out: Ki(app).
T1 sequence (O42713 whole entry): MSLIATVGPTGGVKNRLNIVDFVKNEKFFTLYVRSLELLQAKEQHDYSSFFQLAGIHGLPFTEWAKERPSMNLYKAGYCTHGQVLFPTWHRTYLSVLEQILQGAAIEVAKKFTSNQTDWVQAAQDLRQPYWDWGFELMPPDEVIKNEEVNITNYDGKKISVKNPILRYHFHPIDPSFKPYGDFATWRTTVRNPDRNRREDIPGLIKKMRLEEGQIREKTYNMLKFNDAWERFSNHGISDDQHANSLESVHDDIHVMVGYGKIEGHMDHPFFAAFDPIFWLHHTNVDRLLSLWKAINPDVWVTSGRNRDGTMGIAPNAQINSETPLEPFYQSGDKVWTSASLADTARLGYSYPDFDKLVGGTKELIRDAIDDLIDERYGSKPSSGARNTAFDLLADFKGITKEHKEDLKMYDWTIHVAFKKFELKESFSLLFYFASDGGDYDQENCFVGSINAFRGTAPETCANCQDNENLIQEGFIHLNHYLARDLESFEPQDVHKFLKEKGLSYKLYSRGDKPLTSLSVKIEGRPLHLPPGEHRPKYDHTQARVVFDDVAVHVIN
Procedure, shortened: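 Time-dependent assay with L-tyrosine substrate in 0.25 M phosphate buffer (pH 6.8) at 30 °C. Activity was monitored continuously for 15 min, giving 20 points at 30 s intervals, at several inhibitor concentrations and fixed substrate. kobs came from the slow-binding equation or from ln(residual activity) versus preincubation time. k3, k4 and Kiapp came from kobs versus [I] by the Morrison–Walsh method, using nonlinear regression.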

Row | Structure (SMILES) | Ki
1 | C=CC(C)(C)c1cc(CCCc2cc(O)c(O)c(CC3OC3(C)C)c2CC=C(C)C)c(O)cc1O (stereo not drawn) [KAZINOL S] | 0.87 µM
2 | CC(C)=CCc1c(CCCc2ccc(O)cc2O)cc(O)c(O)c1CC=C(C)C [KAZINOL F] | 0.181 µM
3 | CC(C)=CCc1cc(CCCc2ccc(O)cc2O)ccc1O [BROUSSONIN C] | 0.0485 µM

Each compound was assayed against T1, Tyrosinase (assay: Inhibition of diphenolase activity of mushroom tyrosinase using as L-DOPA substrate). Settings: not given.
Procedure, shortened: (§1)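 Mushroom tyrosinase (144 units) was added to 0.25 M phosphate buffer (pH 6.8) with substrate: L-tyrosine for monophenolase or L-DOPA for diphenolase. Substrate was added as 200 µL of a 2.7 mM L-tyrosine or 5.4 mM L-DOPA stock. Samples were 10 mM EtOH stocks. Dopachrome formation was read at 475 nm at 30 °C. Runs were triplicate, and IC50 came from a logistic curve fit.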

Row | Structure (SMILES) | IC50
4 | C=CC(C)(C)c1cc(CCCc2cc(O)c3c(c2CC=C(C)C)CCC(C)(C)O3)c(O)cc1O [KAZINOL D] | > 200 µM
5 | C=CC(C)(C)c1cc(CCCc2cc(O)c(O)c(CC3OC3(C)C)c2CC=C(C)C)c(O)cc1O (stereo not drawn) [KAZINOL S] | 26.9 µM
6 | C=CC(C)(C)c1cc(CCCc2cc(O)c(O)c(CC=C(C)C)c2CC=C(C)C)c(O)cc1O [KAZINOL C] | 22.8 µM
7 | CC(C)=CCc1c(CCCc2ccc(O)cc2O)cc(O)c(O)c1CC=C(C)C [KAZINOL F] | 1.7 µM
8 | CC(C)=CCc1cc(CCCc2ccc(O)cc2O)ccc1O [BROUSSONIN C] | 0.57 µM
9 | C=CC(C)(C)c1cc(CCCc2cc(O)c3c(c2CC=C(C)C)CC(C(C)(C)O)O3)c(O)cc1O (stereo not drawn) [KAZINOL T] | > 200 µM

These compounds were tested against T1, Tyrosinase (assay: Inhibition of monophenolase activity of mushroom tyrosinase using as L-tyrosine substrate). Settings: not given.
Procedure, shortened: as §1

Row | Structure (SMILES) | IC50
10 | C=CC(C)(C)c1cc(CCCc2cc(O)c3c(c2CC=C(C)C)CCC(C)(C)O3)c(O)cc1O [KAZINOL D] | 165 µM
11 | C=CC(C)(C)c1cc(CCCc2cc(O)c(O)c(CC3OC3(C)C)c2CC=C(C)C)c(O)cc1O (stereo not drawn) [KAZINOL S] | 17.9 µM
12 | C=CC(C)(C)c1cc(CCCc2cc(O)c(O)c(CC=C(C)C)c2CC=C(C)C)c(O)cc1O [KAZINOL C] | 15.5 µM
13 | CC(C)=CCc1c(CCCc2ccc(O)cc2O)cc(O)c(O)c1CC=C(C)C [KAZINOL F] | 0.96 µM
14 | CC(C)=CCc1cc(CCCc2ccc(O)cc2O)ccc1O [BROUSSONIN C] | 0.43 µM
15 | C=CC(C)(C)c1cc(CCCc2cc(O)c3c(c2CC=C(C)C)CC(C(C)(C)O)O3)c(O)cc1O (stereo not drawn) [KAZINOL T] | 103 µM

The compounds below were run against T1, Tyrosinase (assay: Inhibition of monophenolase activity of mushroom tyrosinase using as L-tyrosine substrate by Lineweaver-Burke plot based kinetic assay). Settings: not given.

Row | Structure (SMILES) | Ki
16 | C=CC(C)(C)c1cc(CCCc2cc(O)c(O)c(CC3OC3(C)C)c2CC=C(C)C)c(O)cc1O (stereo not drawn) [KAZINOL S] | 9.12 µM
17 | C=CC(C)(C)c1cc(CCCc2cc(O)c(O)c(CC=C(C)C)c2CC=C(C)C)c(O)cc1O [KAZINOL C] | 10.8 µM
18 | CC(C)=CCc1c(CCCc2ccc(O)cc2O)cc(O)c(O)c1CC=C(C)C [KAZINOL F] | 0.41 µM
19 | CC(C)=CCc1cc(CCCc2ccc(O)cc2O)ccc1O [BROUSSONIN C] | 0.23 µM

These compounds were tested against T1, Tyrosinase (assay: Inhibition of diphenolase activity of mushroom tyrosinase using as L-DOPA substrate by Lineweaver-Burke plot based kinetic assay). Settings: not given.
Procedure, shortened: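 Diphenolase kinetics used 0.25 M phosphate buffer (pH 6.8) at 30 °C, reading dopachrome at 475 nm. L-DOPA concentration was varied at several fixed inhibitor concentrations. Reciprocal velocity was plotted against 1/[L-DOPA] (Lineweaver–Burk), and inhibition type and Ki were read from the line pattern.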

Row | Structure (SMILES) | Ki
20 | C=CC(C)(C)c1cc(CCCc2cc(O)c(O)c(CC3OC3(C)C)c2CC=C(C)C)c(O)cc1O (stereo not drawn) [KAZINOL S] | 15.6 µM
21 | C=CC(C)(C)c1cc(CCCc2cc(O)c(O)c(CC=C(C)C)c2CC=C(C)C)c(O)cc1O [KAZINOL C] | 11.2 µM
22 | CC(C)=CCc1c(CCCc2ccc(O)cc2O)cc(O)c(O)c1CC=C(C)C [KAZINOL F] | 0.77 µM
23 | CC(C)=CCc1cc(CCCc2ccc(O)cc2O)ccc1O [BROUSSONIN C] | 0.29 µM
